From ChEMBL document CHEMBL4184152, “Thioether-stapled macrocyclic inhibitors of the EH domain of EHD1” (Bioorg Med Chem, 2018) come the findings set out here.

Molecules are shown by their SMILES. Calls of active or inactive are those of the source. The rule behind the calls is not given here. Where a SMILES comes first, the peptide text is derived from it.

Assay [1] concerns the target T1, EH domain-containing protein 1 (Homo sapiens) (UniProt Q9H4M9).
T1 sequence (whole entry): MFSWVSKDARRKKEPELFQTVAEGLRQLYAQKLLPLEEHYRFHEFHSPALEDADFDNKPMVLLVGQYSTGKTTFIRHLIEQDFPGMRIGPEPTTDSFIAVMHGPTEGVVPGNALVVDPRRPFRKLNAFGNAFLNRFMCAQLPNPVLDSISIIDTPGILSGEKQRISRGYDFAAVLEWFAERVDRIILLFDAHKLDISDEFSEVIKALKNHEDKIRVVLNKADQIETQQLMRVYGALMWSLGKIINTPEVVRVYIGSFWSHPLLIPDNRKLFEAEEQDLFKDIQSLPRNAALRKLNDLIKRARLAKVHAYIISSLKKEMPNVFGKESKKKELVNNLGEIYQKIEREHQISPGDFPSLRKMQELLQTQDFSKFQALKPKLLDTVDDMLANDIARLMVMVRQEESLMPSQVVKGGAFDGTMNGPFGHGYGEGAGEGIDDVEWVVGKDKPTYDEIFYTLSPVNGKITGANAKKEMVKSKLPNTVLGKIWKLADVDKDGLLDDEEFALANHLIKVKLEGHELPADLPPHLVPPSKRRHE
Put plainly: Inhibition of EHD1-EH in human HeLa cells assessed as reduction in internalized transferrin-488 recycling at 50 uM measured after 60 mins by pulse-chase method. In kind it is cell-based. Put shortly:
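HeLa cells were grown in DMEM/10% FBS to 80% confluence, then starved 30 min in DMEM with 0.5% BSA. Cells got a 60-min pulse with Tf-488 (25 µg/mL), with inhibitor present. A 30-min chase followed with 2 mg/mL unlabeled transferrin plus inhibitor, 0.2% DMSO final. Cells were washed in cold PBS, trypsinized and fixed. Flow cytometry counted 10,000 live cells; 50 µM primaquine was the positive control.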

For another assay, the species on record is Homo sapiens. The assay is described as follows: Selectivity ratio of IC50 for GST-fused Eps15 EH2 domain (unknown origin) expressed in Escherichia coli BL21 cells to IC50 for GST-fused EHD1 EH domain (unknown origin).
Assay [2] addresses T2, EH domain-containing protein 1 (Homo sapiens, UniProt Q9H4M9).
T2 sequence (Q9H4M9 whole entry): T1 sequence (whole entry)
The assay is described as follows: Binding affinity to GST-fused EHD1 EH domain (unknown origin) expressed in Escherichia coli BL21 cells measured after 1 hr in presence of 150 mM NaCl by fluorescence polarization assay. An outline of the steps:
(§1)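 NaCl was 15 mM or 150 mM. Polarization was read 1 h after probe addition and re-read later to confirm equilibrium. Kd came from curve fits; technical triplicates, three independent experiments.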

In assay [3] the target is T2, EH domain-containing protein 1. The assay is described as follows: Binding affinity to GST-fused EHD1 EH domain (unknown origin) expressed in Escherichia coli BL21 cells measured after 1 hr in presence of 15 mM NaCl by fluorescence polarization assay. Put shortly:
as §1

Assay [4] concerns the target T3, Epidermal growth factor receptor substrate 15 (Homo sapiens, UniProt P42566).
T3 sequence (P42566 whole entry): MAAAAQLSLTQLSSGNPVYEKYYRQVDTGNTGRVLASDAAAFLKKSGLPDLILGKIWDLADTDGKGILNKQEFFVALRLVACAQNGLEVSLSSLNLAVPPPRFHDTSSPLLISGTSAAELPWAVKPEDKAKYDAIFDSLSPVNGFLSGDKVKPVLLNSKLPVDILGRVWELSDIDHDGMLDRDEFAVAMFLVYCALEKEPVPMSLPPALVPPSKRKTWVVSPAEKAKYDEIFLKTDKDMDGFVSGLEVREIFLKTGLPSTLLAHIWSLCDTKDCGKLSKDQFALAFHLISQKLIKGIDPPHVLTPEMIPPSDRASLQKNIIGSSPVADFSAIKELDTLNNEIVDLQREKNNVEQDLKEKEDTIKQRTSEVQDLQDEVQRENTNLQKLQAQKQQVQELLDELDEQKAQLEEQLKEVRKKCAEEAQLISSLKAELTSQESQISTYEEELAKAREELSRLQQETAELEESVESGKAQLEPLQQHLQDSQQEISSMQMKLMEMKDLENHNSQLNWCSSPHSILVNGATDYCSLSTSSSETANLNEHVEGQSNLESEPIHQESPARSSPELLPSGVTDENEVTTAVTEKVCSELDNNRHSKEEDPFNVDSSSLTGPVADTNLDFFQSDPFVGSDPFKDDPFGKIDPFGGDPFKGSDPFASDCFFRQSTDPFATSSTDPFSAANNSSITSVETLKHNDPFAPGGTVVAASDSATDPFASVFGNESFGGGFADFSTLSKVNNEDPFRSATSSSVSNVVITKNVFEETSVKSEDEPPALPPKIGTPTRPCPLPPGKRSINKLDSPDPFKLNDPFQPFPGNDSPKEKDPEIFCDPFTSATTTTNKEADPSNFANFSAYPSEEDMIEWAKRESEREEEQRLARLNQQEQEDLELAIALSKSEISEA
Put plainly: Binding affinity to GST-fused Eps15 EH2 domain (unknown origin) expressed in Escherichia coli BL21 cells under high salt condition by fluorescence polarization assay. An outline of the steps: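 Eps15-EH2 protein concentration was set by A280 using an extinction coefficient of 13980 M-1cm-1. Binding of fluorescein-labeled peptides to Eps15-EH2 was measured in an FP direct binding format with varying protein concentration.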

Turning to `COc1cc(NC(C)CCCN)c2ncccc2c1` (configuration not stated), in assay [1], the inhibition result is “Active”.
Usually Kd stands for the concentration at which binding is half-saturated. As a reminder, the IC50 is the point on the concentration scale where inhibition reaches its midpoint. As for `CC(=O)N(CCCC[C@@H]1NC(=O)CNC(=O)[C@H](CCC(=O)O)NC(=O)[C@H](CCC(=O)O)NC(=O)[C@H](Cc2ccccc2)NC(=O)[C@@H]2CCCN2C(=O)[C@H](CC(N)=O)NC(=O)[C@H](Cc2ccc(O)cc2)NC1=O)C(=O)c1ccccc1-c1c2ccc(=O)cc-2oc2cc(O)ccc12` (HELM PEPTIDE1{E.E.G.[CC(=O)N(CCCC[C@H](N[*:1])C(=O)[*:2])C(=O)c1ccccc1-c1c2ccc(=O)cc-2oc2cc(O)ccc12].Y.N.P.F}$PEPTIDE1,PEPTIDE1,1:R1-8:R2$$$V2.0), the Ratio IC50 in the assay listed under Homo sapiens was found to be 15. The Kd amounted to 15.1 µM in assay [2] and 3 µM in assay [3]. Also, the IC50 in assay [4] was greater than 100 µM.
For `NC(=O)C[C@@H]1NC(=O)[C@H](Cc2ccc(O)cc2)NC(=O)CNC(=O)CNC(=O)[C@H](CCC(=O)O)NC(=O)[C@H](CCC(=O)O)NC(=O)[C@H](Cc2ccccc2)NC(=O)[C@@H]2CCCN2C1=O` (HELM PEPTIDE1{Y.N.P.F.E.E.G.G}$PEPTIDE1,PEPTIDE1,1:R1-8:R2$$$V2.0), the inhibition result in assay [1] is “inactive”.
Take `C#CCCC(=O)N[C@H]1CSCc2ccc(cc2)CSCCNC(=O)[C@H](CCC(=O)O)NC(=O)[C@H](CCC(=O)O)NC(=O)[C@H](Cc2ccccc2)NC(=O)[C@@H]2CCCN2C(=O)[C@H](CC(N)=O)NC(=O)[C@H](Cc2ccc(O)cc2)NC1=O` (HELM PEPTIDE1{[C#CCCC(=O)[*:2]].C.Y.N.P.F.E.E}|CHEM1{[c1cc(C[*:1])ccc1CSCCN[*:2]]}$PEPTIDE1,CHEM1,2:R3-1:R1|PEPTIDE1,CHEM1,8:R2-1:R2$$$V2.0): the inhibition entry in assay [1] was “inactive”.
